Results from ChEMBL document CHEMBL3124926, “Identification of highly efficacious glucocorticoid receptor agonists with a potential for reduced clinical bone side effects” (J Med Chem, 2014).
In brackets after ≈: the same amount, converted by molar mass.

Columns and labels:
[1] = molecular target: T1, Glucocorticoid receptor (Homo sapiens) (UniProt P04150); assay: Agonist activity at glucocorticoid receptor in human HeLa cells transfected with luciferase gene linked to MMTV promoter assessed as induction of luciferase transactivation activity at 2 uM after 6 hrs by luminescence assay; format: cell-based
T1 sequence (whole entry): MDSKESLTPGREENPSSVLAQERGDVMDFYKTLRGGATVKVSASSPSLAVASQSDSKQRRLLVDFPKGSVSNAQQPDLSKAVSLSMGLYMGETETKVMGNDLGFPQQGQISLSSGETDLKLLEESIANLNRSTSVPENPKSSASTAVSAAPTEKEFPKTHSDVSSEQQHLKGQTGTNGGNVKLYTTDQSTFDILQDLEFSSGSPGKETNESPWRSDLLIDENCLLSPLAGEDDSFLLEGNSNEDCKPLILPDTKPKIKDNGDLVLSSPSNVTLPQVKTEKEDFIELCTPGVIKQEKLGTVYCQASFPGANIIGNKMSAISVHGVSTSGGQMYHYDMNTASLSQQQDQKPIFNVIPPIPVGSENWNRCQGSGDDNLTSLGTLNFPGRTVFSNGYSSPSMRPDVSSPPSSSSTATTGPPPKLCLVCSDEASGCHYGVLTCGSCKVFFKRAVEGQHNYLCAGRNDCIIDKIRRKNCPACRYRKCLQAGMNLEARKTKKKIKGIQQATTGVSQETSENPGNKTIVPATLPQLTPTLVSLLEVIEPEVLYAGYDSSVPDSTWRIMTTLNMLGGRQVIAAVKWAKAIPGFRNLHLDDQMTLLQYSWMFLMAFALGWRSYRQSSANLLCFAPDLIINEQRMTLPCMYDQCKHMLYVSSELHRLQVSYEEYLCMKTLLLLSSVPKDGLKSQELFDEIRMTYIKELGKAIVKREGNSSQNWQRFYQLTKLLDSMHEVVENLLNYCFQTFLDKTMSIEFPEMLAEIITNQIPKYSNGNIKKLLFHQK
Method in brief: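 HeLa cells stably carrying an MMTV-luciferase construct, plated the day before at 25000/well in DMEM with 3% FBS. Medium replaced, then compound added (0.2% DMSO final); 1 μM dexamethasone wells = 100% induction, vehicle = background. Incubated 6 h at 37 °C, 5% CO2. Luminescence read after lysis; activation expressed as % of positive control. Top concentration 2 μM.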

Progesterone receptor = molecular target: T2, Progesterone receptor (Homo sapiens, UniProt P06401); assay: Competitive binding affinity to progesterone receptor (unknown origin) expressed in baculovirus-infected cell system after 1 hr by fluorescence polarization assay in presence of tetramethylrhodamine-labeled RU-486
T2 sequence (P06401 whole entry): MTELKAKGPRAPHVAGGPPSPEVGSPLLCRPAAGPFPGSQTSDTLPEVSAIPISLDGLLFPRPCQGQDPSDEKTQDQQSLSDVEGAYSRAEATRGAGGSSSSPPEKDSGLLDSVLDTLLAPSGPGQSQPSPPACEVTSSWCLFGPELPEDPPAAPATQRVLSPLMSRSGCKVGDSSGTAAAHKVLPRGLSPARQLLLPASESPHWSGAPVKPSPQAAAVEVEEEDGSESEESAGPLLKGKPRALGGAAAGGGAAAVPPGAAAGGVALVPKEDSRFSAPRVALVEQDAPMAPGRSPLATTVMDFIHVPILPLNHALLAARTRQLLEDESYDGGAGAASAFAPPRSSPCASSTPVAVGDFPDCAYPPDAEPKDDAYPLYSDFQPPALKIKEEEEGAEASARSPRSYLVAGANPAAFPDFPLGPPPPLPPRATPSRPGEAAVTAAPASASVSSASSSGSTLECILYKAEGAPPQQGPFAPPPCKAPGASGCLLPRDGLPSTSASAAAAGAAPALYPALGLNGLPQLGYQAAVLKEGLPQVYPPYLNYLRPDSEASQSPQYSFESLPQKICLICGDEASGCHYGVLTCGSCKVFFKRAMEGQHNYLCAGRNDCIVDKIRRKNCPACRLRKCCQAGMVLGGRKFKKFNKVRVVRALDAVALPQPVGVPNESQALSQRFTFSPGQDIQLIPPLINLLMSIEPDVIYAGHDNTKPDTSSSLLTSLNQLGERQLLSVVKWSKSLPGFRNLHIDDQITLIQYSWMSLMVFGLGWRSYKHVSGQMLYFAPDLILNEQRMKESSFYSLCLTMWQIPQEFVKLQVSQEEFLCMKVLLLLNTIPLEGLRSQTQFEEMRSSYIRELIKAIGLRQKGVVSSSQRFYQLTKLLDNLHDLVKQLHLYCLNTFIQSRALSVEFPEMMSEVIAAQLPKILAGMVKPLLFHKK
Method in brief: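 PR from lysate of insect cells infected with receptor baculovirus alone, diluted 13-fold. Probe 5 nM tetramethylrhodamine-labeled RU-486 in pH 7.4 TES/KCl/molybdate buffer with 1% DMSO. 1 h at room temperature in the dark, then fluorescence polarization (ex 550/em 580 nm). Background set with 2 μM RU-486. IC50 from duplicate 11-point curves, four-parameter logistic fit, mean of at least two determinations.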

Glucocorticoid receptor [2] = molecular target: T3, Glucocorticoid receptor (Homo sapiens, UniProt P04150); assay: Competitive binding affinity to glucocorticoid receptor (unknown origin) expressed in baculovirus-infected cell system after 1 hr by fluorescence polarization assay in presence of tetramethylrhodamine-labeled dexamethasone
T3 sequence (P04150 whole entry): T1 sequence (whole entry)
Method in brief: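 Lysates of baculovirus-infected insect cells co-expressing receptor with HSP-70, HSP-90 and p23 (GR diluted 300-fold, MR 17-fold). Probe 5 nM tetramethylrhodamine-dexamethasone in TES/KCl/molybdate/EDTA/CHAPS/glycerol/DTT buffer, pH 7.4, 1% DMSO. 1 h at room temperature in the dark; fluorescence polarization read (ex 550/em 580 nm). Background set with 2 μM dexamethasone. IC50 from duplicate 11-point curves, four-parameter fit, mean of at least two determinations.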

Glucocorticoid receptor [3] = molecular target: T3, Glucocorticoid receptor; assay: Transrepression activity at glucocorticoid receptor in human fibroblasts assessed as inhibition of IL-1-induced IL-6 production after 18 to 24 hrs
Method in brief: (§1)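 Human foreskin fibroblasts grown in Iscove's medium with 10% charcoal/dextran-treated FBS, plated at 20000/well two days before. Medium replaced, then compound (0.4% DMSO final) and recombinant human IL-1 (1 ng/mL final) added. 18–24 h at 37 °C; IL-6 in medium quantified by electrochemiluminescence, DELFIA or ELISA. IC50 by four-parameter fit of duplicate 11-point curves. Efficacy relative to dexamethasone (100%); top concentration 2 μM.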

[4] = molecular target: T1, Glucocorticoid receptor (Homo sapiens); assay: Transrepression activity at glucocorticoid receptor in human fibroblasts assessed as inhibition of IL-1-induced IL-6 production at 2 uM after 18 to 24 hrs relative to dexomethasone; method in brief: as §1
[5] = Permeability across human Caco2 cells; format: ADME, cell-based; details: Caco-2, read-out: permeability
[6] = Aqueous solubility of the compound in buffer at pH 7; format: physicochemical
[7] = Cmax in B10.RIII mouse at 100 mg/kg, po; format: ADME, organism-based; set-up: dose 100 mg/kg, route oral; details: in vivo
Method in brief: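 Plasma levels measured in satellite B10.RIII mice (n = 3) after a single 100 mg/kg oral dose.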

[8] = Oral bioavailability in rat at 30 mg/kg; format: ADME, organism-based; details: in vivo
Mus musculus = assay: Antiinflammatory activity in po dosed Balb/c mouse assessed as inhibition of LPS-induced TNFalpha production administered 60 mins prior to LPS challenge measured after 1 hr by […]; format: functional

| SMILES | Emax [1] [%] | IC50 (Progesterone receptor) [nM] | IC50 (Glucocorticoid receptor [2]) [nM] | IC50 (Glucocorticoid receptor [3]) [nM] | Emax [4] [%] | Papp [5] [×10⁻⁶ cm/s] | solubility [6] [µg/mL] | Cmax [7] [µM] | bioavailability [8] [%] | ED50 (Mus musculus) [mg/kg] |
| --- | --- | --- | --- | --- | --- | --- | --- | --- | --- | --- |
| CC(C)(CC(O)(Cc1cc2ncncc2[nH]1)C(F)(F)F)c1ccc(F)cc1O (racemic) | 22 | 880 | 5 | 9 | 86 | – | – | – | – | – |
| Cc1ccc(F)cc1C(C)(C)CC(O)(Cc1cc2nc(-c3ccccc3)ncc2[nH]1)C(F)(F)F (racemic) | 36 | > 2000 | 5 | 8 | 93 | – | – | – | – | – |
| Cc1ccc(F)cc1C(C)(C)C[C@@](O)(Cc1cc2ncncc2[nH]1)C(F)(F)F | 0 | > 2000 | 4 | 13 | 72 | – | – | 4.32 | 13 | 1 |
| Cc1ccc(F)cc1C(C)(C)CC(O)(Cc1cc2cc(-c3ccccc3)nnc2[nH]1)C(F)(F)F (racemic) | 75 | > 2000 | 13 | 6 | – | – | – | – | – | – |

Continued, in another order:

| Emax [1] [%] | IC50 (Progesterone receptor) [nM] | IC50 (Glucocorticoid receptor [2]) [nM] | IC50 (Glucocorticoid receptor [3]) [nM] | Emax [4] [%] | Papp [5] [×10⁻⁶ cm/s] | solubility [6] [µg/mL] | Cmax [7] [µM] | bioavailability [8] [%] | SMILES | ED50 (Mus musculus) [mg/kg] |
| --- | --- | --- | --- | --- | --- | --- | --- | --- | --- | --- |
| 0 | > 2000 | 8 | 19 | 74 | 11 | 11 (≈ 27.8 µM) | – | – | Cc1ccc(F)cc1C(C)(C)CC(O)(Cc1cc2ncncc2[nH]1)C(F)(F)F (racemic) | – |
| 12 | 1700 | 5 | 13 | 87 | – | – | – | – | CC(C)(CC(O)(Cc1cc2ncncc2[nH]1)C(F)(F)F)c1cc(Cl)cc2c1OCC2 (racemic) | – |
| 32 | > 2000 | 5 | 12 | 92 | – | – | – | – | Cc1ccc(F)cc1C(C)(C)CC(O)(Cc1cc2nc(-c3cccnc3)ncc2[nH]1)C(F)(F)F (racemic) | – |
| 7 | > 2000 | 7 | 16 | 85 | 13 | 2 (≈ 5.06 µM) | – | – | Cc1ccc(F)cc1C(C)(C)CC(O)(Cc1cc2nnccc2[nH]1)C(F)(F)F (racemic) | – |
| 22 | > 2000 | 8 | 19 | 84 | – | – | – | – | Cc1ccc(F)cc1C(C)(C)CC(O)(Cc1cc2nc(N3CCS(=O)(=O)CC3)ncc2[nH]1)C(F)(F)F (racemic) | – |
| 0 | > 2000 | 5 | 9 | 86 | – | – | 38.9 | 9 | Cc1ccc(F)cc1C(C)(C)C[C@@](O)(Cc1cc2nnccc2[nH]1)C(F)(F)F | 3 |
